According to ChEMBL document CHEMBL5331128, “Alicyclic Ring Size Variation of 4-Phenyl-2-naphthoic Acid Derivatives as P2Y14 Receptor Antagonists” (J Med Chem, 2023):
pIC50, pKi: −log10 of the molar value. Activity calls are given as the source filed them.

Legend:
[1] = Lipophilicity, log D of compound at pH 7.4 incubated for 20 hrs by HPLC analysis; assay type: physicochemical; conditions: buffer
P2Y purinoceptor 14 [2] = biological target: T1, P2Y purinoceptor 14 (Homo sapiens, UniProt Q15391); assay: Displacement of fluorescent tracer 4-(4-(1-(4-(1-(6-(3-carboxylato-4-(3-iminio-3H-xanthen-9-yl)benzamido)hexyl)-4,5-dihydro-1H-pyrrol-3-yl)butyl)piperidin-1-ium-4-yl)phenyl)-7-(4-(trifluoromethyl)phenyl)-2-naphthoate from human P2Y14R stably expressed in CHO cells assessed as inhibition constant by flow cytometry; assay type: cell-based
T1 sequence (Q15391 whole entry): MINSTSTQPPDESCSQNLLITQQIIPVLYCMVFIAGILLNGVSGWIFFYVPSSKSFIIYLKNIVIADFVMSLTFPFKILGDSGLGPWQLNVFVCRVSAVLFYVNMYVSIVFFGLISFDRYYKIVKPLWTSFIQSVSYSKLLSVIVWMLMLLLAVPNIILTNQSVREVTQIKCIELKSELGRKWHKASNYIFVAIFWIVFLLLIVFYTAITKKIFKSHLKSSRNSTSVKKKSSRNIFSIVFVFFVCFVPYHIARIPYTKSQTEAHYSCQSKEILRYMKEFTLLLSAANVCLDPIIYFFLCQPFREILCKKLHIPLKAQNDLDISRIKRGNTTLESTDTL
How it was run: (§1)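 Whole-cell competitive binding: CHO cells expressing hP2Y14R (or HEK-293 cells expressing mP2Y14R) incubated with AlexaFluor488-labelled antagonist tracer at 20 nM.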

P2Y purinoceptor 14 [3] = biological target: T1, P2Y purinoceptor 14; assay: Displacement of fluorescent tracer 4-(4-(1-(4-(1-(6-(3-carboxylato-4-(3-iminio-3H-xanthen-9-yl)benzamido)hexyl)-4,5-dihydro-1H-pyrrol-3-yl)butyl)piperidin-1-ium-4-yl)phenyl)-7-(4-(trifluoromethyl)phenyl)-2-naphthoate from human P2Y14R stably expressed in CHO cells by flow cytometry; assay type: cell-based; how it was run: as §1
Mus musculus [4] = assay: Anti-asthmatic activity against OVA/Aspergillus-sensitized protease-mediated C57BL/6J mouse model allergic asthma assessed as reduction in lymphocytes in BAL fluid at 10 mg/kg,ip followed by 0.5 hrs OVA challenge and measured after 48 hrs; assay type: functional, organism-based; conditions: time 48.5 hrs
Mus musculus [5] = assay: Antiallodynic activity in CCI surgery neuropathic pain Hsd:ICR mouse model assessed as reversal of mechano-allodynia by measuring paw withdrawal threshold at 10 micromol/kg,ip and measured upto 5 days by von frey test; assay type: functional, organism-based; conditions: dose 10.0 µmol/kg, time <= 5.0 day
How it was run: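 CCI neuropathic pain in adult male Hsd:ICR (CD-1) mice (20–30 g). Single i.p. injection on day 7 after sciatic nerve constriction, at peak pain. Vehicle 10% (Kolliphor HS 15:DMSO 5:95) in saline, 0.2 mL. Paw withdrawal threshold by von Frey filaments on ipsilateral and contralateral hindpaws. Mean ± SD; two-way ANOVA with Dunnett's test versus day 0 and day 7.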

Mus musculus [6] = assay: Anti-asthmatic activity against OVA/Aspergillus-sensitized protease-mediated C57BL/6J mouse model allergic asthma assessed as reduction in neutrophils in BAL fluid at 10 mg/kg,ip followed by 0.5 hrs OVA challenge and measured after 48 hrs; assay type: functional, organism-based; conditions: time 48.5 hrs
Mus musculus [7] = assay: Antiallodynic activity in CCI surgery neuropathic pain Hsd:ICR mouse model assessed as reversal of mechano-allodynia by measuring paw withdrawal threshold at 10 micromol/kg,po and measured upto 6 hrs by von frey test; assay type: functional, organism-based; conditions: dose 10.0 µmol/kg
How it was run: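 CCI neuropathic pain in adult male CD-1 mice. Single oral gavage dose of 10 μmol/kg on day 7 post-surgery. Vehicle 5% DMSO + 10% (Kolliphor HS 15:DMSO 5:95) in 0.5% methylcellulose, 0.2 mL. Von Frey paw withdrawal threshold on both hindpaws. Mean ± SD; two-way ANOVA with Dunnett's test.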

Mus musculus [8] = assay: Anti-asthmatic activity against OVA/Aspergillus-sensitized protease-mediated C57BL/6J mouse model allergic asthma assessed as reduction in macrophages in BAL fluid at 10 mg/kg,ip followed by 0.5 hrs OVA challenge and measured after 48 hrs; assay type: functional, organism-based; conditions: time 48.5 hrs
Mus musculus [9] = assay: Anti-asthmatic activity against OVA/Aspergillus-sensitized protease-mediated C57BL/6J mouse model allergic asthma assessed as reduction in airway eosinophilia in BAL fluid at 10 mg/kg,ip followed by 0.5 hrs OVA challenge and measured after 48 hrs; assay type: functional, organism-based; conditions: time 48.5 hrs
[10] = Selectivity ratio, ratio of IC50 for displacement of fluorescent tracer 4-(4-(1-(4-(1-(6-(3-carboxylato-4-(3-iminio-3H-xanthen-9-yl)benzamido)hexyl)-4,5-dihydro-1H-pyrrol-3-yl)butyl)piperidin-1-ium-4-yl)phenyl)-7-(4-(trifluoromethyl)phenyl)-2-naphthoate from mouse P2Y14R stably expressed in human HEK293 cells to IC50 for displacement of fluorescent tracer 4-(4-(1-(4-(1-(6-(3-carboxylato-4-(3-iminio-3H-xanthen-9-yl)benzamido)hexyl)-4,5-dihydro-1H-pyrrol-3-yl)butyl)piperidin-1-ium-4-yl)phenyl)-7-(4-(trifluoromethyl)phenyl)-2-naphthoate from human P2Y14R stably expressed in CHO cells; assay type: cell-based
P2Y purinoceptor 14 [11] = biological target: T2, P2Y purinoceptor 14 (Mus musculus, UniProt Q9ESG6); assay: Displacement of fluorescent tracer 4-(4-(1-(4-(1-(6-(3-carboxylato-4-(3-iminio-3H-xanthen-9-yl)benzamido)hexyl)-4,5-dihydro-1H-pyrrol-3-yl)butyl)piperidin-1-ium-4-yl)phenyl)-7-(4-(trifluoromethyl)phenyl)-2-naphthoate from mouse P2Y14R stably expressed in human HEK293 cells by flow cytometry; assay type: cell-based
T2 sequence (Q9ESG6 whole entry): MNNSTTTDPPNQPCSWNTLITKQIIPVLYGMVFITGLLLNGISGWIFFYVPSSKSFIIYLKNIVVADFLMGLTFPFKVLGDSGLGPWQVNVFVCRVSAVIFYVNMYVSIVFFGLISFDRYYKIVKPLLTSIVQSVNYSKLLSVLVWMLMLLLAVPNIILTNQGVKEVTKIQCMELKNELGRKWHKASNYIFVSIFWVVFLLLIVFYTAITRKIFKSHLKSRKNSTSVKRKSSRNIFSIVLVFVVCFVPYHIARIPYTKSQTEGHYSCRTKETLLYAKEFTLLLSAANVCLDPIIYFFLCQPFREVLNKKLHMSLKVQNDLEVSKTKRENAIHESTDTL
How it was run: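 Whole-cell competitive binding: CHO cells expressing hP2Y14R (or HEK-293 cells expressing mP2Y14R) incubated with AlexaFluor488-labelled antagonist tracer at 20 nM. […] Ki derived by dividing IC50 by 1.72.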

Structure (SMILES)	logD at 20 h [1]	pKi (P2Y purinoceptor 14 [2])	pIC50 (P2Y purinoceptor 14 [3])	also measured
O=C(O)c1cc(-c2ccc(C3CC4(CNC4)C3)cc2)c2ccc(-c3ccc(C(F)(F)F)cc3)cc2c1	1.9	7.57	–	–
O=C(O)c1cc(-c2ccc([C@@H]3[C@@H]4CNC[C@H]3C4)cc2)c2ccc(-c3ccc(C(F)(F)F)cc3)cc2c1	2.8	6.52	6.28	–
NCCCCCCn1cc(CCCCN2CCC(c3ccc(-c4cc(C(=O)O)cc5cc(-c6ccc(C(F)(F)F)cc6)ccc45)cc3)CC2)nn1	–	7.17	6.94	–
CC(C)(C)OC(=O)NCCCCCCn1cc(CCCCN2CCC(c3ccc(-c4cc(C(=O)O)cc5cc(-c6ccc(C(F)(F)F)cc6)ccc45)cc3)CC2)nn1	–	6.61	6.37	–
CCOC(=O)N1C[C@H]2C[C@@H](C1)[C@@]2(O)c1ccc(-c2cc(C(=O)OCC(=O)N(C)C)cc3cc(-c4ccc(C(F)(F)F)cc4)ccc23)cc1	–	–	–	Activity (Mus musculus [4]): inactive; Activity (Mus musculus [5]): Active; Activity (Mus musculus [6]): inactive; Activity (Mus musculus [7]): Active; Activity (Mus musculus [8]): inactive; Activity (Mus musculus [9]): inactive
O=C(O)c1cc(-c2ccc(C3(O)CCCNCCC3)cc2)c2ccc(-c3ccc(C(F)(F)F)cc3)cc2c1	–	5.99	–	–
O=C(O)c1cc(-c2ccc(C3CCCNCCC3)cc2)c2ccc(-c3ccc(C(F)(F)F)cc3)cc2c1	2.5	7.97	7.73	Ratio IC50 [10]: 0.627; pIC50 (P2Y purinoceptor 14 [11]): 7.94
CCOC(=O)N1C[C@H]2C[C@@H]1C[C@@H]2c1ccc(-c2cc(C(=O)OCC(=O)N(C)C)cc3cc(-c4ccc(C(F)(F)F)cc4)ccc23)cc1	–	–	–	Activity (Mus musculus [5]): Active; Activity (Mus musculus [7]): Active
COC1(c2ccc(-c3cc(C(=O)O)cc4cc(-c5ccc(C(F)(F)F)cc5)ccc34)cc2)CC2(CNC2)C1	1.8	7.57	7.33	–
O=C(O)c1cc(-c2ccc(C3CNC3)cc2)c2ccc(-c3ccc(C(F)(F)F)cc3)cc2c1	1.4	7.42	–	–
O=C(O)c1cc(-c2ccc(/C3=C/CCNCCC3)cc2)c2ccc(-c3ccc(C(F)(F)F)cc3)cc2c1	2.9	7.47	7.23	–
CN(C)C(=O)COC(=O)c1cc(-c2ccc([C@]3(O)[C@@H]4CNC[C@H]3C4)cc2)c2ccc(-c3ccc(C(F)(F)F)cc3)cc2c1	–	5.55	5.32	–
O=C(O)c1cc(-c2ccc(C3C[C@H]4CNC[C@@H]4C3)cc2)c2ccc(-c3ccc(C(F)(F)F)cc3)cc2c1 (racemic)	2.4	7.73	–	–
CCOC(=O)N1C[C@H]2C[C@@H](C1)[C@@]2(O)c1ccc(-c2cc(C(=O)O)cc3cc(-c4ccc(C(F)(F)F)cc4)ccc23)cc1	–	7.32	7.09	–
O=C(O)c1cc(-c2ccc(C3(O)CC4(CNC4)C3)cc2)c2ccc(-c3ccc(C(F)(F)F)cc3)cc2c1	0.81	7.92	–	–
O=C(O)c1cc(-c2ccc(C3=C[C@H]4CNC[C@@H]4C3)cc2)c2ccc(-c3ccc(C(F)(F)F)cc3)cc2c1 (racemic)	2.2	8.02	–	Ratio IC50 [10]: 0.336; pIC50 (P2Y purinoceptor 14 [11]): 8.25
O=C(O)c1cc(-c2ccc(C3CCNC3)cc2)c2ccc(-c3ccc(C(F)(F)F)cc3)cc2c1 (racemic)	1.6	–	–	–
